Measured values reported in ChEMBL document CHEMBL3351432, “Microwave-assisted synthesis of phenanthroimidazole derivatives as stabilizer of c-myc G-quadruplex DNA” (Bioorg Med Chem, 2014).
The source made the active and inactive calls. No cut-off for these calls is given here.

How the values were obtained:
[1] = Drug uptake in cytoplasm of human MCF7 cells at 10 uM after 24 hrs by fluorescence microscopy; format: ADME, cell-based; settings: mcf7, 24 h
Method in brief: (§1)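 MCF-7 cells seeded at 5 × 10^4 per well, exposed to compound at 10 μM for 24 h, then imaged by fluorescence microscopy for intracellular fluorescence and morphology.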

[2] = test system: HeLa; experiment: Growth inhibition of human HeLa cells after 72 hrs by MTT assay; format: functional, cell-based
Method in brief: (§2)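 MTT viability assay. Cells seeded at 3 × 10^3 per well and allowed 24 h, then treated 72 h with a concentration series from 1 mM DMSO stocks. MTT (5 mg/ml in PBS) added for 5 h, formazan dissolved in DMSO, absorbance read at 570 nm.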

[3] = test system: MDA-MB-231; experiment: Growth inhibition of human MDA-MB-231 cells after 72 hrs ny MTT assay; format: functional, cell-based; settings: MDA-MB-231, 72 h; method in brief: as §2
[4] = test system: MCF7; experiment: Growth inhibition of human MCF7 cells after 72 hrs by MTT assay; format: functional, cell-based; settings: MCF7, 72 h; method in brief: as §2
[5] = Drug uptake in nucleus of human MCF7 cells at 10 uM after 24 hrs by fluorescence microscopy; format: ADME, cell-based; settings: mcf7, 24 h; method in brief: as §1
[6] = Binding affinity to c-myc G-quadruplex DNA (unknown origin) assessed as change in melting temperature at 1 uM by FRET assay
Method in brief: (§3)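 FAM/TAMRA dual-labelled c-myc oligonucleotide (1 μM) in Tris-KCl buffer pH 7.2, annealed at 92 °C for 5 min and slowly cooled to room temperature. Compound added at varying concentrations. Fluorescence melting curves recorded on a real-time PCR system, holding each temperature 30 s before each reading. Tm shift taken relative to the no-compound control.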

[7] = Binding affinity to c-myc G-quadruplex DNA (unknown origin) assessed as increase in melting temperature by FRET assay; method in brief: as §3
[8] = Binding affinity to c-myc G-quadruplex DNA (unknown origin) assessed as change in melting temperature at 3 uM by FRET assay; method in brief: as §3
[9] = Binding affinity to c-myc G-quadruplex DNA (unknown origin) assessed as reduction in DNA CD signal strengths […] by CD spectroscopy; set-up: scale not given: the % may be the effect or the level left
Method in brief: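 CD of pre-folded c-myc G4 DNA (2 × 10^-6 M) in Tris-KCl buffer pH 7.2, 1 cm cell. Ligand added from 1 mM stock every 3 min, final range (0–118) × 10^-6 M.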

[10] = test system: MCF7; experiment: Induction of cell shrinking in human MCF7 cells at 10 uM after 24 hrs by fluorescence microscopy; format: functional, cell-based; method in brief: as §1
[11] = test system: MCF7; experiment: Induction of apoptosis in human MCF7 cells assessed as cell membrane rupture at 10 uM after 24 hrs by fluorescence microscopy; format: functional, cell-based; method in brief: as §1
[12] = test system: MCF7; experiment: Induction of cell membrane changes in human MCF7 cells assessed as roughening and unevening of cell membrane surface at 10 uM after 24 hrs by fluorescence microscopy; format: functional; method in brief: as §1
[13] = Binding affinity to c-myc G-quadruplex DNA (unknown origin) assessed as hypochromism at IL absorption at 20 uM by electronic spectra titration method
Method in brief: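 Titration in Tris-KCl buffer pH 7.2 with ligand held at 20 μM and G4 DNA added stepwise. 3 min incubation before each UV-vis spectrum. Hypochromism read at the intraligand band (250–300 nm).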

[14] = Stabilization of c-myc G-quadruplex DNA (unknown origin) assessed as reduction in Taq polymerase-mediated 5' to 3' extension at 10 to 40 uM by PCR stop assay
Method in brief: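 PCR-stop assay in 1× PCR buffer with c-myc G4 DNA primer pair (10 pM each), dNTPs 0.16 mM, Taq 2.5 U and compound over 0–250 μM. Cycling: 94 °C 3 min, then 30 cycles of 94/58/72 °C for 30 s each. Products run on 15% native PAGE in TBE and silver stained.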

Row | Structure (SMILES) | Drug uptake [1] | IC50 [2] [µM] | IC50 [3] [µM] | IC50 [4] [µM] | Drug uptake [5] | ΔTm [6] [°C] | Activity [7] | ΔTm [8] [°C] | Activity [9] [%] | Activity [13] [%] | Activity [14] | Activity [10] | Activity [11] | Activity [12] [%]
1 | O=S(=O)(O)c1ccccc1-c1nc2c3cccnc3c3ncccc3c2[nH]1 | Not Active | 240 | 152 | 162 | Not Active |  |  |  |  |  |  |  |  | 
2 | O=S(=O)(O)c1ccc(-c2nc3c4cccnc4c4ncccc4c3[nH]2)cc1 | Not Active | 62.4 | 60 | 184 | Not Active |  |  |  |  |  |  |  |  | 
3 | Brc1ccc(-c2nc3c4cccnc4c4ncccc4c3[nH]2)cc1 | Active | 8.5 | 3.6 | 22.9 | Active | 3.4 | Dose-dependent effect | 6.4 | 23 | 9.4 | Dose-dependent effect | Active | Active | <20

Now those with a lower IC50 [2], led by results:

Row | Drug uptake [1] | IC50 [2] [µM] | IC50 [3] [µM] | IC50 [4] [µM] | Drug uptake [5] | ΔTm [6] [°C] | Activity [7] | ΔTm [8] [°C] | Activity [9] [%] | Activity [13] [%] | Activity [14] | Structure (SMILES) | Activity [10] | Activity [11] | Activity [12] [%]
4 | Active | 7.9 | 36 | 27.3 | Active |  |  |  |  |  |  | Brc1ccccc1-c1nc2c3cccnc3c3ncccc3c2[nH]1 |  |  | 
5 | Not Active | 5.1 | 74.2 | 72.6 | Not Active |  |  |  |  |  |  | c1ccc(-c2nc3c4cccnc4c4ncccc4c3[nH]2)cc1 |  |  | 
